# In ChEMBL document CHEMBL5120856, “New salicylic acid derivatives, double inhibitors of glycolate oxidase and lactate dehydrogenase, as effective agents decreasing oxalate production” (Eur J Med Chem, 2022):
# Activity calls are given as the source filed them. The rule behind the calls is not given here.
# Legend:
# [1] = Toxicity in Agxt1 knockdown PH1 C57BL/6 mouse assessed as clinical signs of toxicity at 20 mg/kg, po administered for 5 days; format: organism-based; conditions: in vivo, pH 1, 20 mg/kg, 120 h, time 5 day
# In short: (§1)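 Ten male Agxt1-/- mice dosed orally at 20 mg/kg daily for 5 days; 24-h urine oxalate (creatinine-normalized) and glycolate compared with pre-treatment baseline; clinical signs of toxicity monitored; mean ± SE.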
# [2] = Inhibition of GO/LDHA in hyperoxaluric-primary hepatocyte isolated from Agxt1 knockdown PH1 C57BL/6 mouse measured at 48 hrs in the presence of 5 mM glycolate; format: cell-based
# In short: (§2)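 Agxt1-/- hepatocytes with 5 mM glycolate; eight inhibitor concentrations per replicate; extracellular oxalate measured colorimetrically at 24 or 48 h; EC50 as mean of three/four replicates ± SD.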
# [3] = tested on: HEK293; assay: Cytotoxicity against HEK293 cells assessed as reduction in cell viability upto 50 uM measured after 48 hrs by MTT assay; format: toxicity, cell-based; conditions: human, hek293, 48 h
# [4] = biological target: T1, L-lactate dehydrogenase B chain (Homo sapiens, UniProt P07195); assay: Non-competitive inhibition of human recombinant LDHB assessed as inhibition constant using varying concentration of pyruvate as substrate preincubated for 10 mins followed by substrate addition and measured every 60 sec for 10 mins in the presence of NADH by fluorescence assay
# T1 sequence (P07195 whole entry): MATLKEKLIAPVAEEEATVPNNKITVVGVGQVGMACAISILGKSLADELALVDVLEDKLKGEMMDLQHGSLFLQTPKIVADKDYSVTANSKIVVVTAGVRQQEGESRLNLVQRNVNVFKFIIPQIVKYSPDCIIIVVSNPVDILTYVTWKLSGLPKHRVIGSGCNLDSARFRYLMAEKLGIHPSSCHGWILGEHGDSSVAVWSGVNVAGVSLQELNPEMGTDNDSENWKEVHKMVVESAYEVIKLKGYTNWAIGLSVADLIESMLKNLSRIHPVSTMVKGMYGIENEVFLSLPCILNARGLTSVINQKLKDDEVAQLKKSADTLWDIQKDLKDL
# [5] = Inhibition of GO/LDHA in hyperoxaluric-primary hepatocyte isolated from Agxt1 knockdown PH1 C57BL/6 mouse measured at 24 hrs in the presence of 5 mM glycolate; format: cell-based; in short: as §2
# [6] = biological target: T2, 2-Hydroxyacid oxidase 1 (Mus musculus, UniProt Q9WU19); assay: Inhibition of N-terminal His-tagged mouse recombinant glycolate oxidase expressed in Escherichia coli BL21 (DE3) cells using glycolate as substrate preincubated for 10 mins followed by substrate addition and measured after 10 mins by Amplex red and horseradish peroxidase based fluorescence assay
# T2 sequence (Q9WU19 whole entry): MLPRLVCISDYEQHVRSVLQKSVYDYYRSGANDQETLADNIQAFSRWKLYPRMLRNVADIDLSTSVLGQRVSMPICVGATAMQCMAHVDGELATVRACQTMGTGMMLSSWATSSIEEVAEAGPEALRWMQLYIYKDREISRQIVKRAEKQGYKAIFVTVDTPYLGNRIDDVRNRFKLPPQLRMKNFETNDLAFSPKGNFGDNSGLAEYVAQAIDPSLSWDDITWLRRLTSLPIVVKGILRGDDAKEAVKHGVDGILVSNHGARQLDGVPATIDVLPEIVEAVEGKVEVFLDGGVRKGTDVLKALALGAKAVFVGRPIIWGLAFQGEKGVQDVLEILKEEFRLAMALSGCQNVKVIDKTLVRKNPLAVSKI
# [7] = tested on: Hepatocyte; assay: Inhibition of GO/LDHA in hyperoxaluric-primary hepatocyte isolated from Agxt1 knockdown PH1 C57BL/6 mouse assessed as reduction in extracellular oxalate concentration at 10 uM measured at 48 hrs in the presence of glycolate relative to control; format: cell-based; set-up: scale not given: the % may be the effect or the level left
# In short: (§3)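 Agxt1-/- mouse primary hepatocytes cultured with 5 mM glycolate, inhibitor at 10 μM; extracellular oxalate measured by colorimetric kit 24 and 48 h after inhibitor addition; relative oxalate = oxalate with inhibitor over oxalate without inhibitor; negative values mean below detection limit; mean of three/four replicates ± SD.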
# [8] = Inhibition of GO/LDHA in hyperoxaluric-primary hepatocyte isolated from Grhpr-knockdown PH2 C57BL/6 mouse measured at 48 hrs in the presence of 10 mM glycolate; format: cell-based
# In short: (§4)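 Grhpr-/- hepatocytes with 10 mM glycolate; eight inhibitor concentrations per replicate; colorimetric extracellular oxalate at 24 or 48 h; EC50 as mean of three/four replicates ± SD.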
# [9] = Inhibition of GO/LDHA in hyperoxaluric-primary hepatocyte isolated from Hoga1-knockdown PH3 C57BL/6 mouse measured at 48 hrs in the presence of hydroxyproline; format: cell-based
# In short: (§5)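 Hoga1-/- hepatocytes with 10 mM hydroxyproline; eight inhibitor concentrations per replicate; colorimetric extracellular oxalate at 24 or 48 h; EC50 as mean of three/four replicates ± SD.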
# [10] = biological target: T3, 2-Hydroxyacid oxidase 1 (Mus musculus) (UniProt Q9WU19); assay: Non-competitive mixed inhibition of N-terminal His-tagged mouse recombinant glycolate oxidase expressed in Escherichia coli BL21 (DE3) cells assessed as decrease in Vmax with increase in apparent Km using glycolate as substrate upto 60 microM
# T3 sequence (whole entry): T2 sequence (Q9WU19 whole entry)
# [11] = biological target: T2, 2-Hydroxyacid oxidase 1; assay: Non-competitive mixed inhibition of N-terminal His-tagged mouse recombinant glycolate oxidase expressed in Escherichia coli BL21 (DE3) cells assessed as inhibition constant using varying concentration of glycolate as substrate measured every 60 sec for 15 mins by Amplex red and horseradish peroxidase based fluorescence assay
# [12] = tested on: Hepatocyte; assay: Cytotoxicity against hyperoxaluric-primary hepatocyte isolated from Hoga1-knockdown PH3 C57BL/6 mouse assessed as cell death at 10 uM by MTS assay; format: toxicity, cell-based; conditions: hepatocytes, Hoga1-knockdown PH3, 10 µM
# In short: (§6)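 Primary hepatocytes from Agxt1-/- (PH1, 5 mM glycolate), Grhpr-/- (PH2, 10 mM glycolate) or Hoga1-/- (PH3, 10 mM hydroxyproline) mice, incubated with inhibitor at 10 μM; viability followed through the oxalate assay by MTS tetrazolium method.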
# [13] = tested on: Hepatocyte; assay: Inhibition of GO/LDHA in hyperoxaluric-primary hepatocyte isolated from Hoga1-knockdown PH3 C57BL/6 mouse assessed as reduction in relative oxalate output at 10 uM measured at 48 hrs in the presence of hydroxyproline relative to control; format: cell-based; set-up: scale not given: the % may be the effect or the level left
# In short: (§7)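 Hoga1-/- mouse primary hepatocytes challenged with 10 mM hydroxyproline, inhibitor 10 μM; extracellular oxalate measured by colorimetric kit 24 and 48 h after dosing, given as ratio to oxalate without inhibitor; negative values are below detection limit; mean of three/four replicates ± SD.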
# [14] = tested on: Mus musculus; assay: In vivo inhibition of GO/LDHA in Agxt1 knockdown PH1 C57BL/6 mouse assessed as increase in urine glycolate level at 20 mg/kg, po administered for 5 days relative to control; format: functional, organism-based; conditions: time 5.0 day; in short: as §1
# [15] = Inhibition of GO/LDHA in hyperoxaluric-primary hepatocyte isolated from Hoga1-knockdown PH3 C57BL/6 mouse measured at 24 hrs in the presence of hydroxyproline; format: cell-based; in short: as §5
# [16] = tested on: Hepatocyte; assay: Inhibition of GO/LDHA in hyperoxaluric-primary hepatocyte isolated from Agxt1 knockdown PH1 C57BL/6 mouse assessed as reduction in relative oxalate output at 10 uM measured at 24 hrs in the presence of glycolate relative to control; format: cell-based; set-up: scale not given: the % may be the effect or the level left; in short: as §3
# [17] = tested on: Hepatocyte; assay: Cytotoxicity against hyperoxaluric-primary hepatocyte isolated from Agxt1-knockdown PH1 C57BL/6 mouse assessed as cell death at 10 uM by MTS assay; format: toxicity, cell-based; conditions: hepatocytes, Agxt1-knockdown PH1, 10 µM; in short: as §6
# [18] = tested on: Hepatocyte; assay: Cytotoxicity against hyperoxaluric-primary hepatocyte isolated from Grhpr-knockdown PH2 C57BL/6 mouse assessed as cell death at 10 uM by MTS assay; format: toxicity, cell-based; conditions: hepatocytes, Grhpr-knockdown PH2 (primary hyperoxaluria type 2); in short: as §6
# [19] = Toxicity in Agxt1 knockdown PH1 C57BL/6 mouse assessed as tolerance at 20 mg/kg, po administered for 5 days; format: organism-based; conditions: in vivo, pH 1, 20 mg/kg, 120 h, time 5 day; in short: as §1
# [20] = In vivo inhibition of GO/LDHA in Agxt1 knockdown PH1 C57BL/6 mouse assessed as decrease in urine oxalate level at 20 mg/kg, po administered for 5 days relative to control; format: functional; set-up: scale not given: the % may be the effect or the level left; conditions: time 5 day
# In short: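 Agxt1-/- (PH1) mice, ten males, dosed orally at 20 mg/kg body weight once daily for 5 days. 24-h urine was collected, and oxalate was normalised to creatinine. Urine glycolate was also measured. Values are expressed as % of each animal's own basal pre-treatment excretion, which serves as the control, and are reported as mean ± SE.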
# [21] = biological target: T1, L-lactate dehydrogenase B chain; assay: Mixed inhibition of human recombinant LDHB assessed as inhibition constant using varying concentration of pyruvate as substrate preincubated for 10 mins followed by substrate addition and measured every 60 sec for 10 mins in the presence of NADH by fluorescence assay
# [22] = biological target: T1, L-lactate dehydrogenase B chain; assay: Inhibition of human recombinant LDHB using pyruvate as substrate preincubated for 10 mins followed by substrate addition and measured every 60 sec for 10 mins in the presence of NADH by fluorescence assay
# [23] = tested on: Hepatocyte; assay: Inhibition of GO/LDHA in hyperoxaluric-primary hepatocyte isolated from Grhpr-knockdown PH2 C57BL/6 mouse assessed as reduction in relative oxalate output at 10 uM measured at 48 hrs in the presence of glycolate relative to control; format: cell-based; set-up: scale not given: the % may be the effect or the level left
# In short: (§8)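 Grhpr-/- mouse primary hepatocytes cultured with 10 mM glycolate, inhibitor at 10 μM; extracellular oxalate determined colorimetrically at 24 and 48 h post-treatment, expressed relative to untreated medium (RO); negative RO means below detection limit; three/four replicates, mean ± SD.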
# [24] = tested on: Hepatocyte; assay: Inhibition of GO/LDHA in hyperoxaluric-primary hepatocyte isolated from Grhpr-knockdown PH2 C57BL/6 mouse assessed as reduction in relative oxalate output at 10 uM measured at 24 hrs in the presence of glycolate relative to control; format: cell-based; set-up: scale not given: the % may be the effect or the level left; in short: as §8
# [25] = tested on: Hepatocyte; assay: Inhibition of GO/LDHA in hyperoxaluric-primary hepatocyte isolated from Hoga1-knockdown PH3 C57BL/6 mouse assessed as reduction in relative oxalate output at 10 uM measured at 24 hrs in the presence of hydroxyproline relative to control; format: cell-based; set-up: scale not given: the % may be the effect or the level left; in short: as §7
# [26] = Inhibition of GO/LDHA in hyperoxaluric-primary hepatocyte isolated from Grhpr-knockdown PH2 C57BL/6 mouse measured at 24 hrs in the presence of 10 mM glycolate; format: cell-based; in short: as §4
smiles,measurement,setting,value
C#CCNCc1ccc(-c2ccc(O)c(C(=O)O)c2)o1.N,Activity,[1],Non-Toxic
same,EC50,[2],3.8 µM
same,Activity,[3],Non-Toxic
same,Ki,[4],5.1 µM
same,EC50,[5],4 µM
same,IC50,[6],8.1 µM
same,Activity,[7],70%
same,EC50,[8],2700 nM
same,EC50,[9],1900 nM
same,inhibition,[10],Active
same,Ki,[11],10.5 µM
same,Activity,[12],Non-Toxic
same,Activity,[13],70%
same,Activity,[14],Active
same,EC50,[15],1700 nM
same,Activity,[16],90%
same,Activity,[17],Non-Toxic
same,Activity,[18],Non-Toxic
same,Activity,[19],Non-Toxic
same,Activity,[20],50%
same,Ki,[21],2000 nM
same,IC50,[22],11.8 µM
same,Activity,[23],70%
same,Activity,[24],90%
same,Activity,[25],90%
same,EC50,[26],1200 nM
